# Experimental data as given in ChEMBL document CHEMBL1135475, “One-pot synthesis of benzo[b]furan and indole inhibitors of tubulin polymerization” (J Med Chem, 2002).
# Key:
# Tubulin = Tubulin (Bos taurus, UniProt Q6B856+Q862L2+Q862F3); test: Inhibition of tubulin (10 uM) polymerization, after a 20 min incubation at 30 degrees Centigrade; assay type: functional
# Tubulin (Bos taurus) = Tubulin (Bos taurus) (UniProt Q6B856+Q862L2+Q862F3); test: Percent inhibition of 5 uM of [3H]colchicine binding to 1 uM of tubulin by 5 uM of compound after a 10 minute incubation at 37 degrees C; assay type: protein assay
# Outline: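 Tubulin purified to electrophoretic homogeneity from bovine brain, used at 1.0 µM with [3H]colchicine and inhibitor both at 5.0 µM. […] At least two independent experiments per compound.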
IC50 (Tubulin) [µM],Structure (SMILES),inhibition (Tubulin (Bos taurus)) [%]
> 40,COc1ccc(-c2oc3cc(OC)ccc3c2-c2cc(OC)c(OC)c(OC)c2)cc1,
,COc1ccc2c(C(=O)c3cc(OC)c(OC)c(OC)c3)c(-c3ccc(OC)c(O)c3)sc2c1,21
,COc1ccc(-c2oc3cc(OC)ccc3c2C(=O)c2cc(OC)c(OC)c(OC)c2)cc1,77
